Like-named read-outs stand apart in the source and are kept apart here.
Key:
Co(II)-HDAC8 [1] = target: T1, Co(II)-HDAC8 (Homo sapiens, UniProt Q9BY41); format: biochemical; conditions: for substrate inhibition at higher peptide concentrations: peptide 0 – 1600 μM; for effect of pre-incubation of the peptide with Chelex 100 on observed activity: ~6 % (v/v) Chelex 100, room temperature, three hours
T1 sequence (Q9BY41 1-377): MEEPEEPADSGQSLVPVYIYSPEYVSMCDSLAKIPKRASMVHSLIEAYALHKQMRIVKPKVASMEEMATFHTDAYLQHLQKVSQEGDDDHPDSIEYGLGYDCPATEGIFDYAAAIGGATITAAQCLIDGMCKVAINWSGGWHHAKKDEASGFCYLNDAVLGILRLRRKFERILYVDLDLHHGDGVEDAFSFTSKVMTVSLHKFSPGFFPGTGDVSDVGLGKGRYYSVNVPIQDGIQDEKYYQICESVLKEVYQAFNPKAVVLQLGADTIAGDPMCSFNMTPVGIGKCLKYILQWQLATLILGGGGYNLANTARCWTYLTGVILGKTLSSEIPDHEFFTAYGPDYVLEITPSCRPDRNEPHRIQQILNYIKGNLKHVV

Co(II)-HDAC8 [2] = target: T1, Co(II)-HDAC8; assay: Fluorescamine assay, HDAC8-catalyzed deacetylation; format: biochemical; conditions: 200 μM peptide, 0.5 μM HDAC8, 30°C
Procedure, shortened: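 Started with 0.5 μM HDAC8 and quenched with 1 μM TSA at 0, 30, 60 and 90 min. Enzyme removed by 10K filtration. Flow-through mixed with 1 M boric acid pH 9 and fluorescamine, 10 min at RT. Fluorescence read at ex 340/em 460 nm against an N-α-acetyl lysine methyl ester standard curve (0–5 μM).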

HDAC8 [3] = assay: Inhibition of HDAC8 activity by magnesium; format: biochemical, human; conditions: 2 mM magnesium, continuous assay conditions; Figure S2
Co(II)-HDAC8 [4] = target: T1, Co(II)-HDAC8; assay: Optimized continuous coupled acetate assay, HDAC8-catalyzed deacetylation; format: biochemical; conditions: Figure 5 legend, 100 μM peptide
Procedure, shortened: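 Continuous coupled format in EDTA-stripped plates. Mixed 2:1 with Ac-KGGAKac-NH₂ (100 μM final). Started with Co(II)-HDAC8 (0.5–1 μM final). Rate taken from time-dependent NADH fluorescence (ex 340/em 460 nm).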

HDAC3/NCOR1 = HDAC3/NCOR1 (Homo sapiens, UniProt O15379+O75376); assay: Optimized stopped coupled acetate assay, HDAC3/NCOR1-catalyzed deacetylation; format: biochemical; conditions: 100 μM peptide, 0.5 μM HDAC3/NCOR1
Procedure, shortened: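 Started with 0.5 μM HDAC3/NCOR1 and quenched with 0.37% HCl at 0, 30, 60 and 90 min. Flash frozen at −80°C, then neutralised with 0.6% NaHCO₃. Pre-equilibrated ACS/citrate synthase/MDH coupler mix (ATP, NAD⁺, CoA, malate) added, 40 min at RT. NADH fluorescence read at ex 340/em 460 nm.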

HDAC8 [5] = conditions: HDAC8-catalyzed deacetylation; ref [25]; cited from earlier work
[6] = Michaelis-Menten fit, stopped coupled assay, 30°C, pH 8

HDAC3/NCOR1, sequence (O15379 whole entry): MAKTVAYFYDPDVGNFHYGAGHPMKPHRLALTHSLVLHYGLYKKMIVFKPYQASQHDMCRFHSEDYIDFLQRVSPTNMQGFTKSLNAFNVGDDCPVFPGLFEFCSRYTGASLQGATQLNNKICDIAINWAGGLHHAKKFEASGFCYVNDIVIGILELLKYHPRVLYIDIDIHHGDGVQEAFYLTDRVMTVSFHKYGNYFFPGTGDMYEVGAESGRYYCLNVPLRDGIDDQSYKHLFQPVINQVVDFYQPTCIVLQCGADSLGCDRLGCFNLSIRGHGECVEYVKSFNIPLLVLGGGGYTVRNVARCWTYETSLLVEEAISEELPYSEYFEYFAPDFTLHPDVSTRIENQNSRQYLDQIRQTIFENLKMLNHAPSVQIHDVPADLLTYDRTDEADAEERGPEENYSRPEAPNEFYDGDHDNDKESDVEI
HDAC3/NCOR1, sequence (O75376 395-489 partner limits assumed): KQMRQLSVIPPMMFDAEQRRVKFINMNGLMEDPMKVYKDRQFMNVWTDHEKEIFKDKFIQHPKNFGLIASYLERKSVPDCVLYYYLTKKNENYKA

Ac-KGGAKacW-NH2
increase of net transition state stabilization (Co(II)-HDAC8 [1]; addition of tryptophan or methylcoumarin moiety to the peptide): 0.1 to 0.5 kcal/mol | substrate inhibition at higher peptide concentrations (Co(II)-HDAC8 [1]; stopped coupled assay): modest to substantial inhibition was observed at higher peptide concentrations | effect of pre-incubation of the peptide with Chelex 100 on observed activity (Co(II)-HDAC8 [1]): no effect

Ac-KGGAKac-COO^−
lowering of kcat/KM relative to methylcoumarin peptide (Co(II)-HDAC8 [1]; C-terminal carboxylate vs methylcoumarin): 50 fold | Km (Co(II)-HDAC8 [1]; [6]): 730 µM | kcat (Co(II)-HDAC8 [1]; [6]): 0.041 s⁻¹ | kcat/KM (Co(II)-HDAC8 [1]; [6]): 56 M⁻¹ s⁻¹ | deacetylation rate (Co(II)-HDAC8 [1]; coupled acetate assay, 200 μM peptide, 0.5 μM HDAC8): 0.0021 ± 0.0003 µM/s | deacetylation rate (Co(II)-HDAC8 [2]): 0.0027 ± 0.0008 µM/s

magnesium
inhibition of HDAC8 activity (HDAC8 [3]): ~ 2 fold

Ac-KGGAKac-NH2
initial rate for deacetylation (Co(II)-HDAC8 [4]; 0.5 μM Co(II)-HDAC8): 0.011 ± 0.00041 µM/s | initial rate for deacetylation (Co(II)-HDAC8 [4]; 1 μM Co(II)-HDAC8): 0.022 ± 0.00043 µM/s | initial rate of deacetylation (HDAC3/NCOR1): 0.015 ± 0.0016 µM/s | ΔΔG‡ (kcat/KM) (Co(II)-HDAC8 [1]; Ac-KGGAKac-NH2 compared to Ac-KGGAKac-COO^−): 1.6 kal/mol | initial rate for deacetylation (Co(II)-HDAC8 [1]; Figure 5 legend, side-by-side stopped assay, 0.5 μM Co(II)-HDAC8, 100 μM peptide): 0.018 ± 0.0021 µM/s | kcat/KM enhancement relative to Ac-KGGAKac-COO^− peptide (Co(II)-HDAC8 [1]; amide vs carboxylate): 9 fold | substrate inhibition at higher peptide concentrations (Co(II)-HDAC8 [1]; stopped coupled assay): modest to substantial inhibition was observed at higher peptide concentrations | effect of pre-incubation of the peptide with Chelex 100 on observed activity (Co(II)-HDAC8 [1]): no effect

Ac-KGGAKac-methylcoumarin [reference compound]
kcat/KM (HDAC8 [5]): 2800 M⁻¹ s⁻¹ | ΔΔG‡ (kcat/KM) (Co(II)-HDAC8 [1]; Ac-KGGAKac-methylcoumarin compared to the C-terminal carboxylate peptide): 2.3 kcal/mol
